Consider four molecules from ChEMBL document CHEMBL3817737, “Structure-Based Identification of Novel Ligands Targeting Multiple Sites within a Chemokine-G-Protein-Coupled-Receptor Interface” (J Med Chem, 2016).

By Kd is commonly meant the constant that tells how readily two partners part at equilibrium.

Experiment [1] concerns the target Stromal cell-derived factor 1 (Homo sapiens, UniProt P48061, A65C/L36C).
Experiment [2] concerns the target T1, Stromal cell-derived factor 1 (Homo sapiens, UniProt P48061). As to the kind of experiment: Binding affinity to His6-SUMO fusion tagged wild type human [U-15N]CXCL12 expressed in Escherichia coli by 2D 1H-15N HMQC NMR spectroscopy.
In experiment [3] the target is T1, Stromal cell-derived factor 1. As to the kind of experiment: Binding affinity to His6-SUMO fusion tagged wild type human [U-15N]CXCL12 expressed in Escherichia coli assessed as induction of chemical shift perturbations to residues at I4/I6 binding site by 2D 1H-15N HMQC NMR spectroscopy. In short, it runs like this:
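[U-15N]-CXCL12 WT was made as a His6SUMO fusion in E. coli (Terrific Broth, 1 mM IPTG) and taken from inclusion bodies by Ni-NTA. Combined CSP = ((5ΔδH)2+(ΔδN)2)0.5. Kd came from single-site quadratic fits of the most-perturbed residues, fitted individually and averaged (±SD).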

T1 sequence (P48061 whole entry, the tested form may be a part): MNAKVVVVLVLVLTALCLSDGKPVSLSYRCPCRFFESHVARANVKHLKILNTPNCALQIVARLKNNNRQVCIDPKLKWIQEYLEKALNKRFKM
Sequence of Stromal cell-derived factor 1 (Homo sapiens, UniProt P48061, A65C/L36C) (P48061 22-93 L57C/A86C limits assumed): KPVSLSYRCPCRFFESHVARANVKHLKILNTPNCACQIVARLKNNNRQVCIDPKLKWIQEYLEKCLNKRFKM

As to `CC(C)O.CCCOc1ccc(C(Nc2ccc(F)cc2)P(=O)(O)O)cc1` (stereo unspecified), the dissociation constant Kd in experiment [1] was 74 µM; in experiment [2] it was “Dose-dependent effect”.

As for `C[C@H](NC(=O)CCn1ccc2c(Cl)cccc21)C(=O)O`, in experiment [3], the Activity was 16.7%. Also, the dissociation constant Kd in experiment [2] (read-out: Kd) stood at 1700 µM.

As to `O=C(O)CC1c2ccccc2CCN1C(=O)Nc1cccc(F)c1` (stereo unspecified), in experiment [3], the Activity came out at 12.5%.

`Cc1ccc(NS(=O)(=O)c2ccc(OCC(=O)O)c(C)c2)cc1C`: the Activity in experiment [3] came out at 12.5%.
